We go through 17 molecules from ChEMBL document CHEMBL1759867, “Evaluation of dihydropyrimidin-(2H)-one analogues and rhodanine derivatives as tyrosinase inhibitors” (Bioorg Med Chem Lett, 2011).

Molecules are shown by their SMILES. Calls of active or inactive are those of the source. The calls are words filed in the database; no cut-off is given here.

In one assay the target is T1, Tyrosinase (Agaricus bisporus) (UniProt O42713).
T1 sequence (whole entry): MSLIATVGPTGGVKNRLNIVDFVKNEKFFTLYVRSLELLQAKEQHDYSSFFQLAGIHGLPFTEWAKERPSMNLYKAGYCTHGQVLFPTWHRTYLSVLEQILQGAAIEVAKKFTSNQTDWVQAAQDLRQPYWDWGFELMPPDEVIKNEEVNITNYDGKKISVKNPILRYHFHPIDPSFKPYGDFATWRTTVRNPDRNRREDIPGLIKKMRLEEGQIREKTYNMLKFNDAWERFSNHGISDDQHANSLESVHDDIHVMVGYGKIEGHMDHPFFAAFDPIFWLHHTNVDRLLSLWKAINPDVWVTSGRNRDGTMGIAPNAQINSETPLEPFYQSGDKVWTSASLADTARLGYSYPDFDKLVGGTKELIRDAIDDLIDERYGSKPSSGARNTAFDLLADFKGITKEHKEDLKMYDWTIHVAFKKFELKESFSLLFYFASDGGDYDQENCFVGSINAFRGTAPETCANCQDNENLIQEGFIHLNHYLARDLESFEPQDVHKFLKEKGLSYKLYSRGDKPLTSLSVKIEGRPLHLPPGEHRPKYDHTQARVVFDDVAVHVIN
Put plainly: Inhibition of diphenolase activity of mushroom tyrosinase at 50 mM preincubated with compound for 10 mins before addition of L-DOPA as substrate by spectrophotometric analysis. The procedure, abridged:
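Mushroom tyrosinase diphenolase activity was measured on L-DOPA at 25 °C. Compounds were scored for activity at a single fixed concentration.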
On to `CC(=O)C1=C(C)NC(=O)NC1c1ccc(O)cc1` (configuration not stated), for which the inhibition result was “inactive”.

For `COc1cc(C2NC(=O)NC(C)=C2C(C)=O)ccc1O` (configuration not stated), the inhibition entry was “inactive”.

`CC(=O)C1=C(C)NC(=O)NC1c1ccccc1O` (configuration not stated): the inhibition result was “inactive”.

Take `CCO/N=C(\C)C1=C(C)NC(=O)NC1CC` (configuration not stated): the inhibition result is “inactive”.

Turning to `CCC1NC(=O)NC(C)=C1C(C)=O` (configuration not stated), the inhibition entry is “inactive”.

For the molecule `COc1ccc(C2NC(=O)NC(C)=C2C(C)=O)cc1` (configuration not stated), the inhibition result was “inactive”.

For `CC(=O)C1=C(C)NC(=O)NC1c1ccccc1` (configuration not stated), the inhibition entry was “inactive”.

A further assay has as its target T2, Tyrosinase (Agaricus bisporus, UniProt O42713).
T2 sequence (O42713 whole entry): T1 sequence (whole entry)
The assay can be described thus: Inhibition of diphenolase activity of mushroom tyrosinase preincubated with compound for 10 mins before addition of L-DOPA as substrate by spectrophotometric analysis. Summed up: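 Diphenolase activity of mushroom tyrosinase was measured with L-DOPA as substrate at 25 °C. IC50 was taken from logarithmic concentration–inhibition curves of at least eight points, as the mean of three experiments.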
For the molecule `CC(=O)C1=C(C)NC(=S)NC1c1ccc(O)cc1` (configuration not stated), the IC50 came to 12.3 mM.

For the molecule `O=C1NC(=S)S/C1=C\c1ccc(O)cc1`, the concentration for half-maximal inhibition (IC50) is 10.1 mM.

Take `O=C1NC(=S)S/C1=C\c1ccc(OCCO)cc1`: the IC50 came out at 0.56 mM.

As to `O=C1NC(=S)S/C1=C\c1ccccc1O`, the IC50 came out at 9.55 mM.

For the molecule `CC(=O)C1=C(C)NC(=S)NC1c1ccccc1O` (configuration not stated), the half-inhibitory concentration (IC50) amounted to 16.2 mM.

Take `COc1cc(C2NC(=S)NC(C)=C2C(C)=O)ccc1O` (configuration not stated): the IC50 came out at 20.1 mM.

For the molecule `COc1ccc(C2NC(=S)NC(C)=C2C(C)=O)cc1` (configuration not stated), the IC50 was 25.1 mM.

As to `COc1cc(/C=C2\SC(=S)NC2=O)ccc1O`, the IC50 came out at 11.1 mM.

Consider `CCC1NC(=S)NC(C)=C1C(C)=O` (configuration not stated), for which the IC50 was determined as 10.7 mM.

Consider `O=C1NC(=S)S/C1=C\c1ccc(OCCO)c(OCCO)c1`, for which the IC50 amounted to 5.69 mM.
